Assay results taken from ChEMBL document CHEMBL1649165, “Activity profile in vitro of micafungin against Spanish clinical isolates of common and emerging species of yeasts and molds” (2009).
≈ marks a conversion by molar mass, not a printed value.

Assays:
Format in all cases: functional
[1] = tested on: Rhizopus arrhizus; test: Antimicrobial activity against Rhizopus oryzae by broth microdilution method
Procedure, shortened: (§1)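 Filamentous fungus clinical isolates tested by the AFST-EUCAST reference broth microdilution method for moulds. For echinocandins, the endpoint was the minimum effective concentration: the lowest drug concentration giving aberrant hyphal growth, read with an inverted microscope.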

[2] = tested on: Trichosporon domesticum; test: Antimicrobial activity against Trichosporon mycotoxinivorans by broth microdilution method; conditions: Apiotrichum domesticum
Procedure, shortened: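 Spanish human clinical isolates were tested as nonfermentative yeasts by broth microdilution. The method strictly followed the EUCAST recommendations, with a minor modification to improve growth, and the read-out was the MIC.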

[3] = tested on: Alternaria alternata; test: Antimicrobial activity against Alternaria alternata by broth microdilution method
Procedure, shortened: (§2)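 Clinical mould isolates, tested by broth microdilution using the AFST-EUCAST reference method for filamentous fungi. For echinocandins, the endpoint was the minimum effective concentration: the lowest drug concentration giving aberrant hyphal growth, read with an inverted microscope.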

[4] = tested on: Trichosporon jirovecii; test: Antimicrobial activity against Trichosporon jirovecii by broth microdilution method; conditions: Cutaneotrichosporon jirovecii
Procedure, shortened: (§3)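 Nonfermentative yeast clinical isolates (Rhodotorula, Trichosporon) tested by broth microdilution. The EUCAST yeast recommendations were followed strictly, with one minor modification to improve growth. MIC was read as the endpoint.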

[5] = Antimicrobial activity against Hormographiella aspergillata by broth microdilution method; conditions: Coprinopsis cinerea; procedure, shortened: as §1
[6] = tested on: Hortaea werneckii; test: Antimicrobial activity against Hortaea werneckii by broth microdilution method
[7] = tested on: Fusarium proliferatum; test: Antimicrobial activity against Fusarium proliferatum by broth microdilution method; procedure, shortened: as §2
[8] = tested on: Mucor; test: Antimicrobial activity against Mucor spp.by broth microdilution method; procedure, shortened: as §1
[9] = tested on: Cunninghamella bertholletiae; test: Antimicrobial activity against Cunninghamella bertholletiae by broth microdilution method; procedure, shortened: as §2
[10] = tested on: Aspergillus nidulans; test: Antimicrobial activity against Aspergillus nidulans by broth microdilution method; procedure, shortened: as §2
[11] = tested on: Trichosporon; test: Antimicrobial activity against Trichosporon spp. by broth microdilution method; procedure, shortened: as §3
[12] = tested on: Cladophialophora bantiana; test: Antimicrobial activity against Cladophialophora bantiana by broth microdilution method; procedure, shortened: as §2
[13] = tested on: Exophiala dermatitidis; test: Antimicrobial activity against Exophiala dermatitidis by broth microdilution method
[14] = tested on: Penicillium; test: Antimicrobial activity against Penicillium spp. by broth microdilution method; procedure, shortened: as §1
[15] = tested on: Coprinellus domesticus; test: Antimicrobial activity against Hormographiella verticillata by broth microdilution method; procedure, shortened: as §1
[16] = tested on: Diutina rugosa; test: Antimicrobial activity against Candida rugosa by broth microdilution method
Procedure, shortened: (§4)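 Clinical isolates from human patients, tested by broth microdilution using the AFST-EUCAST reference procedure for fermentative yeasts. The MIC was read per that reference method.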

[17] = tested on: Yarrowia lipolytica; test: Antimicrobial activity against Yarrowia lipolytica by broth microdilution method
[18] = tested on: Acremonium sp.; test: Antimicrobial activity against Acremonium sp.by broth microdilution method; procedure, shortened: as §2
[19] = tested on: Paecilomyces variotii; test: Antimicrobial activity against Paecilomyces variotii by broth microdilution method; procedure, shortened: as §1
[20] = Antimicrobial activity against Rhizopus microsporus by broth microdilution method; procedure, shortened: as §1
[21] = tested on: Trichosporon inkin; test: Antimicrobial activity against Trichosporon inkin by broth microdilution method; procedure, shortened: as §3
[22] = tested on: Ustilago; test: Antimicrobial activity against Ustilago spp by broth microdilution method
[23] = tested on: Wickerhamomyces anomalus; test: Antimicrobial activity against Candida pelliculosa by broth microdilution method; conditions: Hansenula anomala; procedure, shortened: as §4
[24] = tested on: Debaryomyces hansenii; test: Antimicrobial activity against Candida famata by broth microdilution method; procedure, shortened: as §4
[25] = tested on: Candida orthopsilosis; test: Antimicrobial activity against Candida orthopsilosis by broth microdilution method; conditions: Lodderomyces orthopsilosis; procedure, shortened: as §4
[26] = tested on: Trichoderma; test: Antimicrobial activity against Trichoderma spp. by broth microdilution method; procedure, shortened: as §1
[27] = tested on: Aspergillus terreus; test: Antimicrobial activity against Aspergillus terreus by broth microdilution method; procedure, shortened: as §2
[28] = tested on: Candida metapsilosis; test: Antimicrobial activity against Candida metapsilosis by broth microdilution method; conditions: Lodderomyces metapsilosis; procedure, shortened: as §4
[29] = tested on: Beauveria bassiana; test: Antimicrobial activity against Beauveria bassiana by broth microdilution method; procedure, shortened: as §2
[30] = tested on: Candida tropicalis; test: Antimicrobial activity against Candida tropicalis by broth microdilution method; procedure, shortened: as §4
[31] = tested on: Aspergillus; test: Antimicrobial activity against Aspergillus spp. by broth microdilution method; procedure, shortened: as §2
[32] = tested on: Saksenaea vasiformis; test: Antimicrobial activity against Saksenaea vasiformis by broth microdilution method; procedure, shortened: as §1
[33] = tested on: Fusarium verticillioides; test: Antimicrobial activity against Fusarium verticillioides by broth microdilution method; procedure, shortened: as §1
[34] = tested on: Rhodotorula glutinis; test: Antimicrobial activity against Rhodotorula glutinis by broth microdilution method; procedure, shortened: as §3
[35] = tested on: Aspergillus fumigatus; test: Antimicrobial activity against Aspergillus fumigatus by broth microdilution method; procedure, shortened: as §2
[36] = tested on: Nakaseomyces glabratus; test: Antimicrobial activity against Candida glabrata by broth microdilution method; procedure, shortened: as §4
[37] = tested on: Aspergillus ustus; test: Antimicrobial activity against Aspergillus ustus by broth microdilution method; procedure, shortened: as §2
[38] = tested on: Aspergillus flavus; test: Antimicrobial activity against Aspergillus flavus by broth microdilution method; procedure, shortened: as §2
[39] = tested on: Cladosporium; test: Antimicrobial activity against Cladosporium spp. by broth microdilution method; procedure, shortened: as §2
[40] = tested on: Meyerozyma guilliermondii; test: Antimicrobial activity against Candida guilliermondii by broth microdilution method; procedure, shortened: as §4
[41] = tested on: Fusarium equiseti; test: Antimicrobial activity against Fusarium equiseti by broth microdilution method; procedure, shortened: as §2
[42] = tested on: Kazachstania pintolopesii; test: Antimicrobial activity against Candida pintolopesii by broth microdilution method; conditions: Arxiozyma pintolopesii; procedure, shortened: as §4
[43] = tested on: Trichosporon dermatis; test: Antimicrobial activity against Trichosporon dermatis by broth microdilution method; conditions: Cutaneotrichosporon dermatis; procedure, shortened: as §3
[44] = tested on: Rhodotorula mucilaginosa; test: Antimicrobial activity against Rhodotorula mucilaginosa by broth microdilution method; procedure, shortened: as §3
[45] = tested on: Candida parapsilosis; test: Antimicrobial activity against Candida parapsilosis by broth microdilution method; conditions: Lodderomyces parapsilosis; procedure, shortened: as §4

What does the source list for `C[C@@H]1[C@H](O)[C@@H](C)/C=C/C=C/C=C/C=C/C=C/C=C/C=C/[C@H](O[C@@H]2O[C@H](C)[C@@H](O)[C@H](N)[C@@H]2O)C[C@@H]2O[C@](O)(C[C@@H](O)C[C@@H](O)[C@H](O)CC[C@@H](O)C[C@@H](O)CC(=O)O[C@H]1C)C[C@H](O)[C@H]2C(=O)O` [AMPHOTERICIN B]?
MIC50 [1]: 0.5 mg/L (≈ 0.541 µM); MIC90 [1]: 2 mg/L (≈ 2.16 µM); MIC50 [2]: 0.5 mg/L (≈ 0.541 µM); MIC90 [2]: 8 mg/L (≈ 8.66 µM); MIC50 [3]: 0.5 mg/L (≈ 0.541 µM); MIC90 [3]: > 16 mg/L; MIC50 [4]: 0.5 mg/L (≈ 0.541 µM); MIC90 [4]: 8 mg/L (≈ 8.66 µM); MIC50 [5]: 0.5 mg/L (≈ 0.541 µM); MIC90 [5]: > 16 mg/L; MIC50 [6]: 0.25 mg/L (≈ 0.271 µM); MIC90 [6]: 1 mg/L (≈ 1.08 µM); MIC50 [7]: 2 mg/L (≈ 2.16 µM); MIC90 [7]: 4 mg/L (≈ 4.33 µM); MIC50 [8]: 0.12 mg/L (≈ 0.13 µM); MIC90 [8]: 1 mg/L (≈ 1.08 µM); MIC50 [9]: 2 mg/L (≈ 2.16 µM); MIC90 [9]: > 16 mg/L; MIC50 [10]: 1 mg/L (≈ 1.08 µM); MIC90 [10]: 4 mg/L (≈ 4.33 µM); MIC50 [11]: 0.5 mg/L (≈ 0.541 µM); MIC90 [11]: 8 mg/L (≈ 8.66 µM); MIC50 [12]: 0.25 mg/L (≈ 0.271 µM); MIC90 [12]: 1 mg/L (≈ 1.08 µM); MIC50 [13]: 0.25 mg/L (≈ 0.271 µM); MIC90 [13]: 1 mg/L (≈ 1.08 µM); MIC50 [14]: 0.5 mg/L (≈ 0.541 µM); MIC90 [14]: 2 mg/L (≈ 2.16 µM); MIC50 [15]: 0.5 mg/L (≈ 0.541 µM); MIC90 [15]: > 16 mg/L; MIC50 [16]: 0.12 mg/L (≈ 0.13 µM); MIC90 [16]: 1 mg/L (≈ 1.08 µM); MIC50 [17]: 0.5 mg/L (≈ 0.541 µM); MIC90 [17]: 0.5 mg/L (≈ 0.541 µM); MIC50 [18]: 4 mg/L (≈ 4.33 µM); MIC90 [18]: > 16 mg/L; MIC50 [19]: 0.03 mg/L (≈ 0.0325 µM); MIC90 [19]: 0.5 mg/L (≈ 0.541 µM); MIC50 [20]: 2 mg/L (≈ 2.16 µM); MIC90 [20]: > 16 mg/L; MIC50 [21]: 0.12 mg/L (≈ 0.13 µM); MIC90 [21]: 1 mg/L (≈ 1.08 µM); MIC50 [22]: 0.5 mg/L (≈ 0.541 µM); MIC90 [22]: 8 mg/L (≈ 8.66 µM); MIC50 [23]: 0.12 mg/L (≈ 0.13 µM); MIC90 [23]: 1 mg/L (≈ 1.08 µM); MIC50 [24]: 0.12 mg/L (≈ 0.13 µM); MIC90 [24]: 1 mg/L (≈ 1.08 µM); MIC50 [25]: 0.12 mg/L (≈ 0.13 µM); MIC90 [25]: 1 mg/L (≈ 1.08 µM); MIC50 [26]: 0.5 mg/L (≈ 0.541 µM); MIC90 [26]: > 16 mg/L; MIC50 [27]: 1 mg/L (≈ 1.08 µM); MIC90 [27]: 4 mg/L (≈ 4.33 µM); MIC50 [28]: 0.12 mg/L (≈ 0.13 µM); MIC90 [28]: 1 mg/L (≈ 1.08 µM); MIC50 [29]: 0.5 mg/L (≈ 0.541 µM); MIC90 [29]: > 16 mg/L; MIC50 [30]: 0.12 mg/L (≈ 0.13 µM); MIC90 [30]: 0.25 mg/L (≈ 0.271 µM); MIC50 [31]: 0.5 mg/L (≈ 0.541 µM); MIC90 [31]: > 16 mg/L; MIC50 [32]: 2 mg/L (≈ 2.16 µM); MIC90 [32]: > 16 mg/L; MIC50 [33]: 2 mg/L (≈ 2.16 µM); MIC90 [33]: 4 mg/L (≈ 4.33 µM); MIC50 [34]: 0.5 mg/L (≈ 0.541 µM); MIC90 [34]: 8 mg/L (≈ 8.66 µM); MIC50 [35]: 0.25 mg/L (≈ 0.271 µM); MIC90 [35]: 0.5 mg/L (≈ 0.541 µM); MIC50 [36]: 0.12 mg/L (≈ 0.13 µM); MIC90 [36]: 0.25 mg/L (≈ 0.271 µM); MIC50 [37]: 0.5 mg/L (≈ 0.541 µM); MIC90 [37]: > 16 mg/L; MIC50 [38]: 1 mg/L (≈ 1.08 µM); MIC90 [38]: 2 mg/L (≈ 2.16 µM); MIC50 [39]: 0.25 mg/L (≈ 0.271 µM); MIC90 [39]: 1 mg/L (≈ 1.08 µM); MIC50 [40]: 0.06 mg/L (≈ 0.0649 µM); MIC90 [40]: 0.5 mg/L (≈ 0.541 µM); MIC50 [41]: 0.5 mg/L (≈ 0.541 µM); MIC90 [41]: > 16 mg/L; MIC50 [42]: 0.12 mg/L (≈ 0.13 µM); MIC90 [42]: 1 mg/L (≈ 1.08 µM); MIC50 [43]: 0.5 mg/L (≈ 0.541 µM); MIC90 [43]: 8 mg/L (≈ 8.66 µM); MIC50 [44]: 0.12 mg/L (≈ 0.13 µM); MIC90 [44]: 0.5 mg/L (≈ 0.541 µM); MIC50 [45]: 0.12 mg/L (≈ 0.13 µM); MIC90 [45]: 0.25 mg/L (≈ 0.271 µM)
